An excerpt weighted towards active compounds, which were near 1.5% of everything screened.
Rin1 Abl inh = inhibitors of human Rin1-Abl protein interaction; P00519+Q13671; TR-FRET Rin1/Abl binding, biochemical; inhibition, % at 7.35 µM; hit rate 0.4% among 360,000; AID 588664; in the data active means inhibition above about 5%, passing the limit was not always enough
Cardio protect = modulators protecting cardiomyocytes from myocardial damage; H9c2 cardiomyocytes, H2O2 injury protection, ATPLite, 2 h; protection from H2O2 cell death, % at 20 µM; hit rate 0.63% among 360,000; AID 588492;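 active means compounds giving at least 50% protection of heart cells from peroxide-induced death in the single-dose screen, raw or plate-pattern-corrected value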;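 further: 0% = DMSO wells with peroxide and 100% = DMSO wells without peroxide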
PKA-R1A activ = activators of PKA-R1A complex; activation, % at 11.4 µM; P00514+P68181; hit rate 0.083% among 340,000; AID 504707; PKA-R1A dissociation, Cy5-IP20 fluorescence polarization; scaled: DMSO 0%, 113 µM cGMP 100%;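 active means percent activation above the mean of all tested compounds plus 3 SD, cut at about 19% in these data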;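 further: higher means more PKAc released from R1A so a rise in polarization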
TbMetRS inhib = Trypanosoma brucei MetRS inhibition | hit rate 0.4% among 360,000 | inhibition, % at 11.9 µM | purified T. brucei MetRS, ATP depletion, Kinase-Glo luminescence;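 active means inhibition above a per-plate cutoff of the control wells' mean inhibition plus 3 SD, cut at about 5.5% in these data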;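 further: 0% = DMSO wells median and 100% = median of wells with control inhibitor compound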
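Material: parasite MetRS enzyme / Replication: singlicate, one well per compound / Signal: luminescence of leftover ATP / Schedule: 2 h aminoacylation at 25 °C after 15 min preincubation / Medium: HEPES-MgCl2-KCl buffer plus DTT, spermine, BSA, pyrophosphatase / Doses: 11.9 µM single point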
PKA-R2B activ = activators of human PKA-R2B complex; PKA-R2B holoenzyme dissociation, Cy5-IP20 fluorescence polarization; R2B truncated from residue 108, S112A mutant; 0% DMSO only, 100% 113 µM cGMP; activation, % at 11.4 µM; P22694+P31323; hit rate 0.079% among 340,000;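 active means activation above a cutoff set at the mean over all compounds plus 3 SD, cut at about 18% in these data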;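 further: higher means more holoenzyme dissociation and a rise in polarization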
TbMetRS confirm = confirmation of Trypanosoma brucei MetRS inhibitors; shares compounds with TbMetRS inhib; T. brucei MetRS enzyme, luminescence (ATP depletion); inhibition, % at 11.9 µM; hit rate 93% among 1,400; AID 624412; in the data active means inhibition above about 7%
Jurkat cytotox = Jurkat T cell cytotoxicity for MetRS hits; shares compounds with TbMetRS inhib; Jurkat cells viability, ATP luminescence; inhibition, % at 8.3 µM; hit rate 12% among 1,400; AID 624413; in the data active means inhibition above about 15%;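 further: 0% = vehicle and 100% = reference inhibitor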
Tb MetRS inh FP = inhibits T. brucei methionyl tRNA synthetase in orthogonal FP test; shares compounds with TbMetRS inhib; hit rate 44% among 1,400; purified T. brucei MetRS, fluorescence polarization; inhibition, % at 11.9 µM; in the data active means inhibition above about 17%;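 further: 0% = vehicle wells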
* marks the source's active call; other numbers are inactive results.

`NS(=O)(=O)c1ccc(CCNC(=O)Nc2ccc(Cl)c(Cl)c2)cc1` gave Rin1 Abl inh 2, Cardio protect -11, PKA-R1A activ -10, TbMetRS inhib 15*, PKA-R2B activ -2, TbMetRS confirm 23*, Jurkat cytotox 18* and Tb MetRS inh FP 19*.
`NC(=O)C1CCN(c2nc(-c3ccc4ccccc4c3)cs2)CC1` gave Rin1 Abl inh 0, Cardio protect 2, PKA-R1A activ -5, TbMetRS inhib 0 and PKA-R2B activ -2.
Oc1oc(-c2ccc(Br)cc2)nc1C=Nc1ccc(Br)cn1 was read as Rin1 Abl inh -1, Cardio protect 4, PKA-R1A activ -3, TbMetRS inhib 8.7*, PKA-R2B activ 9, TbMetRS confirm 65*, Jurkat cytotox -4 and Tb MetRS inh FP 32*.
For COc1ccc(Br)cc1CSC(=N)N the results were Rin1 Abl inh 9, Cardio protect -12, PKA-R1A activ 5, TbMetRS inhib 11*, PKA-R2B activ -16, TbMetRS confirm 2, Jurkat cytotox 9 and Tb MetRS inh FP 2.
COc1ccccc1-c1csc(-n2ncc(C#N)c2N)n1 was read as Rin1 Abl inh 1, Cardio protect -5, PKA-R1A activ -6, TbMetRS inhib 0 and PKA-R2B activ 1.
`Cc1[nH][nH]c(=O)c1N=Nc1ccc(S(N)(=O)=O)cc1` gave Rin1 Abl inh -2, Cardio protect -1 and TbMetRS inhib 0.
C[C@H](CO)N1C[C@H](C)[C@@H](CN(C)C(=O)Nc2ccc(C(F)(F)F)cc2)Oc2ccc(NC(=O)Nc3ccccc3)cc2C1=O was read as Rin1 Abl inh -4, Cardio protect -5, PKA-R1A activ -1, TbMetRS inhib 6.1*, PKA-R2B activ -10, TbMetRS confirm 18*, Jurkat cytotox 7 and Tb MetRS inh FP 13.
For O=C(CSc1nc2ncccc2[nH]1)Nc1ccc2c(c1)OCO2 the results were Rin1 Abl inh -2, Cardio protect 15, TbMetRS inhib 16*, TbMetRS confirm 27*, Jurkat cytotox 0 and Tb MetRS inh FP 17*.
Screening Cc1ccc(C(=O)NCCCN2CCOCC2)c(Cl)c1 returned Rin1 Abl inh 3, Cardio protect 4, PKA-R1A activ -4, TbMetRS inhib 0 and PKA-R2B activ 2.
For Cc1c(C(=O)NNC(=S)NCc2ccc(Cl)cc2)oc2ccccc12 the results were Rin1 Abl inh 1, Cardio protect 4, PKA-R1A activ 4, TbMetRS inhib 0 and PKA-R2B activ 1.
Screening O=C(NC1CCCCCC1)c1c(O)nc2sccn2c1=O returned Rin1 Abl inh 1, Cardio protect 0, PKA-R1A activ 3, TbMetRS inhib -1 and PKA-R2B activ -6.
COCCNc1ncnc2c1[nH]c1ccccc12 was read as Rin1 Abl inh -2, Cardio protect -4, PKA-R1A activ 3, TbMetRS inhib 59*, PKA-R2B activ 1, TbMetRS confirm 77*, Jurkat cytotox 11 and Tb MetRS inh FP 42*.
Screening O=c1[nH]c2ccccc2c(O)c1-[n+]1ccccc1 returned Rin1 Abl inh 2, Cardio protect 2, PKA-R1A activ 4, TbMetRS inhib 0 and PKA-R2B activ -13.
Screening CCCOc1ccccc1/C=C(\C#N)C(=O)Nc1cccnc1 returned Rin1 Abl inh 2, Cardio protect 1, PKA-R1A activ 6, TbMetRS inhib 0 and PKA-R2B activ 17.
`Cc1occc1-c1nnc(SCC(=O)O)n1-c1ccccc1` gave Rin1 Abl inh -1, Cardio protect 3, PKA-R1A activ -5, TbMetRS inhib 0 and PKA-R2B activ 6.
For CC(C)(C)OC(=O)N1CCC[C@H]1C(=O)NCc1ccc(Cl)cc1Cl the results were Rin1 Abl inh 0, Cardio protect -3, PKA-R1A activ -3, TbMetRS inhib 5.7*, PKA-R2B activ 3, TbMetRS confirm 14*, Jurkat cytotox 1 and Tb MetRS inh FP 2.
Screening COc1cccc(C2Nc3c(F)cc(Br)cc3C3C=CCC32)c1OC (stereo unspecified) returned Rin1 Abl inh 0, Cardio protect -16, PKA-R1A activ 6, TbMetRS inhib 1 and PKA-R2B activ 2.
`Cc1nn(CC(=O)NCCc2ccc(Cl)cc2Cl)c(C)c1[N+](=O)[O-]` gave Rin1 Abl inh -4, Cardio protect -4, PKA-R1A activ -6, TbMetRS inhib 16*, PKA-R2B activ -3, TbMetRS confirm 33*, Jurkat cytotox -4 and Tb MetRS inh FP 14.
`CCOC(=O)C(Cc1cc(N)c(Oc2ccc(OC)cc2)c(N)c1)NC(C)=O` (stereo unspecified) gave Rin1 Abl inh 1, Cardio protect 4, PKA-R1A activ 0, TbMetRS inhib 0 and PKA-R2B activ -5.
CC1CCCC(C)N1C(=O)COc1ccc(F)cc1 (stereo unspecified) was read as Rin1 Abl inh 1, Cardio protect 3, PKA-R1A activ -2, TbMetRS inhib 0 and PKA-R2B activ 6.
`O=C1CC[C@@H](C(=O)O)N1` gave Rin1 Abl inh -2, Cardio protect -4, PKA-R1A activ -5, TbMetRS inhib -1 and PKA-R2B activ 4.
CCc1cccc(NC(=O)Cn2cc(C=O)c3ccccc32)c1 was read as Rin1 Abl inh 1, Cardio protect -13, PKA-R1A activ -10, TbMetRS inhib 9.0*, PKA-R2B activ 5, TbMetRS confirm 19*, Jurkat cytotox 14 and Tb MetRS inh FP 12.
O=C(NCc1cccs1)c1cccc(Nc2nc3ccc(Br)cc3[nH]2)c1 was read as Rin1 Abl inh -2, Cardio protect -7, PKA-R1A activ -6, TbMetRS inhib 5.7*, PKA-R2B activ -10, TbMetRS confirm 25*, Jurkat cytotox 1 and Tb MetRS inh FP 22*.
`NC(=S)Nc1cccc(-c2n[nH]c(=S)o2)c1` gave Rin1 Abl inh -2, Cardio protect 9, PKA-R1A activ -9, TbMetRS inhib 14*, PKA-R2B activ 4, TbMetRS confirm 35*, Jurkat cytotox 1 and Tb MetRS inh FP 17*.
Screening Clc1ccc2nc(C3CCN(Cc4nnnn4C4CCCCC4)CC3)[nH]c2c1 returned Rin1 Abl inh 4, Cardio protect 0, PKA-R1A activ -5, TbMetRS inhib 69*, PKA-R2B activ 17, TbMetRS confirm 81*, Jurkat cytotox 3 and Tb MetRS inh FP 56*.

High-throughput results (PubChem BioAssay)
